In ChEMBL document CHEMBL4229555, “Design, synthesis and structure-activity relationship study of novel naphthoindolizine and indolizinoquinoline-5,12-dione derivatives as IDO1 inhibitors” (Bioorg Med Chem, 2018):

Key:
[1] = target: T1, Indoleamine 2,3-dioxygenase 1 (Homo sapiens, UniProt P14902); experiment: Inhibition of IDO1 (unknown origin) assessed as reduction in N'-formlylkynurenine formation using D-Tryptophan as substrate in presence of ascorbate and methylene blue; settings: in the assay text read “ascorbate” for “aspartate”
Procedure, shortened: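 Room-temperature reaction: 20 nM IDO, 2 mM D-Trp, 20 mM ascorbate, 3.5 μM methylene blue, 0.2 mg/mL catalase in 50 mM potassium phosphate pH 6.5. Initial rates tracked continuously by absorbance rise at 321 nm (N'-formylkynurenine); IC50 by nonlinear regression, normalized dose-response fit.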
Target sequence in this assay (P14902 whole entry): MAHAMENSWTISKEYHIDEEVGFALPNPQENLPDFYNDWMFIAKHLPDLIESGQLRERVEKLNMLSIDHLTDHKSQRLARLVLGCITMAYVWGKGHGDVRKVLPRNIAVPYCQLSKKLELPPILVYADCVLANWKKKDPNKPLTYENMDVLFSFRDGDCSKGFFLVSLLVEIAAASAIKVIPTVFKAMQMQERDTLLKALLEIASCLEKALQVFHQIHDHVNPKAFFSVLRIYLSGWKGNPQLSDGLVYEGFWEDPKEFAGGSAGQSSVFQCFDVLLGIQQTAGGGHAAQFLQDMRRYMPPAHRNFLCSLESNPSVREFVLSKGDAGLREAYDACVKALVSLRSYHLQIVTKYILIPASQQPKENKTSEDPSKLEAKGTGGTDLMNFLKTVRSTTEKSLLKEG

[2] = target: T2, Tryptophan 2,3-dioxygenase (Homo sapiens, UniProt P48775); experiment: Inhibition of recombinant TDO (unknown origin) assessed as reduction in N-formylkynurenine formation using L-Tryptophan as substrate after 75 mins by UV absorption method
Procedure, shortened: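 Recombinant TDO reaction at room temperature in TDO assay buffer with 200 μM L-tryptophan and inhibitor, incubated 75 min; N-formylkynurenine measured by UV absorbance at 321 nm. Blank used buffer in place of enzyme. IC50 from nonlinear regression with normalized dose-response fit.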
Target sequence in this assay (P48775 whole entry): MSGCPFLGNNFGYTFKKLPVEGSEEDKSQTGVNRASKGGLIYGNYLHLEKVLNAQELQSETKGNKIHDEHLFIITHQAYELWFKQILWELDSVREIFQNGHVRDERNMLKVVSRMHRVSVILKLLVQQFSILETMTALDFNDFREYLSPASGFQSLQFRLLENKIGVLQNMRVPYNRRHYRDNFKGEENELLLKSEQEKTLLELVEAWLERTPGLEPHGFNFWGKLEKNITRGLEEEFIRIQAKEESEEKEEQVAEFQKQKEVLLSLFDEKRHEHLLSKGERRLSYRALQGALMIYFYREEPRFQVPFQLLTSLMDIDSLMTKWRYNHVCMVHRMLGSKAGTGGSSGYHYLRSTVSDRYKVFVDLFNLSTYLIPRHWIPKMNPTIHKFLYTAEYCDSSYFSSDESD

[3] = target: T1, Indoleamine 2,3-dioxygenase 1; experiment: Inhibition of IDO1 (unknown origin) assessed as reduction in N'-formlylkynurenine formation at 1 uM using D-Tryptophan as substrate in presence of ascorbate and methylene blue relative to control
Target sequence in this assay (P14902 whole entry, looked up): as the sequence (P14902 whole entry) above

[4] = test system: HeLa; experiment: Cytotoxicity against human HeLa cells after 48 hrs by MTT assay; type: functional, cell-based
Procedure, shortened: (§1)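 Cells seeded at 3-4 × 10^3 per well and incubated overnight, then exposed to compounds added from 10 mM DMSO stock for 48 h; 1% DMSO as negative control.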

[5] = test system: HEK-293T; experiment: Cytotoxicity against HEK293T cells after 48 hrs by MTT assay; type: cell-based; settings: Homo sapiens; procedure, shortened: as §1
[6] = target: T1, Indoleamine 2,3-dioxygenase 1; experiment: Inhibition of IFN-gamma-stimulated IDO1 in human HeLa cells at 1 uM after 24 hrs by Ehrlich's reagent based assay relative to control; type: cell-based
Procedure, shortened: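 IFN-γ (100 ng/mL, 24 h) induction of IDO1 in HeLa cells plated at 40,000/well after 24 h adherence; inhibitor in DMSO, 24 h incubation. Reaction ended with 30% TCA, heated 30 min at 50 °C, centrifuged, supernatant reacted with Ehrlich reagent 10 min at room temperature; read at 490 nm.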
Target sequence in this assay (P14902 whole entry, looked up): as the sequence (P14902 whole entry) above

[7] = target: T1, Indoleamine 2,3-dioxygenase 1; experiment: Inhibition of IFN-gamma-stimulated IDO1 in human HeLa cells after 24 hrs by Ehrlich's reagent based assay; type: cell-based
Procedure, shortened: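 HeLa cells (40,000/well) adhered 24 h, stimulated with 100 ng/mL human recombinant IFN-γ for 24 h, then given inhibitor in DMSO from 10 μM top dose, 3-fold dilutions to 0.1 μM, for 24 h. Stopped with 30% TCA, 30 min at 50 °C, centrifuged; supernatant mixed with Ehrlich reagent 10 min at room temperature, absorbance at 490 nm.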
Target sequence in this assay (P14902 whole entry): as above

[8] = target: T2, Tryptophan 2,3-dioxygenase; experiment: Inhibition of recombinant TDO (unknown origin) assessed as reduction in N-formylkynurenine formation at 10 uM using L-Tryptophan as substrate after 75 mins by UV absorption method relative to control
Procedure, shortened: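 Room-temperature UV assay: recombinant TDO with 200 μM L-tryptophan in TDO assay buffer plus inhibitor, 75 min incubation, then absorbance at 321 nm for N-formylkynurenine. Buffer substituted for TDO as blank.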
Target sequence in this assay (P48775 whole entry, looked up): as the sequence (P48775 whole entry) above

[9] = test system: MCF7; experiment: Cytotoxicity against human MCF7 cells after 48 hrs by MTT assay; type: functional, cell-based; settings: MCF7, 48 h; procedure, shortened: as §1

## Cc1ccccc1NC(=O)c1c2c(n3ccccc13)C(=O)c1ncccc1C2=O
[1]
  IC50: 427 nM
[2]
  IC50: > 100000 nM
[3]
  inhibition: 74%

## COc1cccc2c1C(=O)c1c(O)c3c(c(O)c1C2=O)C[C@@](O)(C(=O)CO)C[C@@H]3O[C@H]1C[C@H](N)[C@H](O)[C@H](C)O1 [DOXORUBICIN]
[4]
  IC50: 660 nM
[5]
  IC50: 1130 nM

## CN(C)CCNC(=O)c1c2c(n3ccccc13)C(=O)c1ccccc1C2=O
[3]
  inhibition: 27%

## CCOC(=O)c1c2c(n3ccccc13)C(=O)c1ccccc1C2=O
[1]
  IC50: 332 nM
[3]
  inhibition: 68%

## O=C1c2ncccc2C(=O)c2c1c(Cc1ccccc1)c1ccccn21
[3]
  inhibition: 56%

## CCOC(=O)c1c2c(n3ccccc13)C(=O)c1ncccc1C2=O
[3]
  inhibition: 35%

## CSc1ccn2c3c(c(C(=O)NCCN(C)C)c2c1)C(=O)c1cccnc1C3=O
[1]
  IC50: 50 nM
[6]
  inhibition: 42%
[7]
  IC50: 1080 nM
[3]
  inhibition: 72.5%

## O=C1c2cccnc2C(=O)c2c1c(C(=O)O)c1ccccn21
[1]
  IC50: 288 nM
[8]
  inhibition: 28%
[3]
  inhibition: 70%

## O=C(O)c1cccc(NC(=O)c2c3c(n4ccccc24)C(=O)c2ncccc2C3=O)c1
[1]
  IC50: 148 nM
[2]
  IC50: 41600 nM
[6]
  inhibition: 9%
[3]
  inhibition: 74.5%

## Cc1ccn2c3c(c(C(=O)O)c2c1)C(=O)c1cccnc1C3=O
[1]
  IC50: 394 nM
[3]
  inhibition: 70%

## COC(=O)c1c2c(n3ccccc13)C(=O)c1ccccc1C2=O
[1]
  IC50: 156 nM
[8]
  inhibition: 40%
[6]
  inhibition: 24%
[3]
  inhibition: 77%

## O=C1c2cccnc2C(=O)c2c1c(C(=O)Nc1cccc(Cl)c1)c1ccccn21
[3]
  inhibition: 29.5%

## COc1ccn2c3c(c(C(=O)O)c2c1)C(=O)c1cccnc1C3=O
[1]
  IC50: 299 nM
[3]
  inhibition: 69%

## NC(=S)NNC(=O)c1c2c(n3ccccc13)C(=O)c1ncccc1C2=O
[1]
  IC50: 23 nM
[2]
  IC50: 1200 nM
[4]
  IC50: > 20000 nM
[9]
  IC50: > 20000 nM
[5]
  IC50: > 20000 nM
[6]
  inhibition: 22%
[3]
  inhibition: 74.5%

## COC(=O)c1c2c(n3ccccc13)C(=O)c1cccc(O)c1C2=O
[1]
  IC50: 87 nM
[6]
  inhibition: 12%
[3]
  inhibition: 77%

## O=C1c2ccccc2C(=O)c2c1c(C(=O)O)c1ccccn21
[1]
  IC50: 714 nM
[3]
  inhibition: 61%

## O=C1c2ccccc2C(=O)c2c1c(C(=O)NCCO)c1ccccn21
[3]
  inhibition: 22%

## COC(=O)c1c2c(n3ccccc13)C(=O)c1cccnc1C2=O
[1]
  IC50: 448 nM
[3]
  inhibition: 69%

## CN(C)CCNC(=O)c1c2c(n3ccccc13)C(=O)c1cccnc1C2=O
[1]
  IC50: 188 nM
[8]
  inhibition: 88%
[2]
  IC50: 7150 nM
[6]
  inhibition: 81%
[7]
  IC50: 1240 nM
[3]
  inhibition: 77%

## O=C1c2cccnc2C(=O)c2c1c(Cc1ccccc1)c1ccccn21
[3]
  inhibition: 34%

## COC(=O)c1c2c(n3ccccc13)C(=O)c1ncccc1C2=O
[1]
  IC50: 438 nM
[3]
  inhibition: 65%

## O=C(O)c1cccc(NC(=O)c2c3c(n4ccccc24)C(=O)c2cccnc2C3=O)c1
[1]
  IC50: 390 nM
[2]
  IC50: > 100000 nM
[3]
  inhibition: 71.5%

## NS(=O)(=O)NCCNC1=NON/C1=C(/NO)Nc1ccc(F)c(Br)c1
[1]
  IC50: 73 nM
[6]
  inhibition: 96%
[7]
  IC50: 7 nM

## Cc1ccccc1NC(=O)c1c2c(n3ccccc13)C(=O)c1cccnc1C2=O
[1]
  IC50: 134 nM
[2]
  IC50: > 100000 nM
[6]
  inhibition: 38%
[7]
  IC50: 2660 nM
[3]
  inhibition: 64%

## O=C1c2ncccc2C(=O)c2c1c(C(=O)O)c1cc(I)ccn21
[1]
  IC50: 420 nM
[3]
  inhibition: 67%

## CN(C)CCNC(=O)c1c2c(n3ccccc13)C(=O)c1ncccc1C2=O
[1]
  IC50: 127 nM
[8]
  inhibition: 91%
[2]
  IC50: 3350 nM
[6]
  inhibition: 43%
[7]
  IC50: 738 nM
[3]
  inhibition: 78%

## O=C1c2ncccc2C(=O)c2c1c(C(=O)O)c1ccccn21
[1]
  IC50: 1190 nM
[3]
  inhibition: 58%

## CSc1ccn2c3c(c(C(=O)NCCN(C)C)c2c1)C(=O)c1ncccc1C3=O
[1]
  IC50: 39 nM
[6]
  inhibition: 77%
[7]
  IC50: 372 nM
[3]
  inhibition: 80.5%

## CN(C)CCCNC(=O)c1c2c(n3ccccc13)C(=O)c1ccccc1C2=O
[3]
  inhibition: 24%

## O=C1c2c(O)cccc2C(=O)c2c1c(C(=O)O)c1ccccn21
[3]
  inhibition: 60%

## COc1ccn2c3c(c(C(=O)O)c2c1)C(=O)c1ncccc1C3=O
[3]
  inhibition: 47%

## CCOC(=O)c1c2c(n3ccccc13)C(=O)c1cccnc1C2=O
[1]
  IC50: 977 nM
[8]
  inhibition: 14%
[3]
  inhibition: 61%

## O=C1c2cccnc2C(=O)c2c1c(C(=O)O)c1cc(I)ccn21
[1]
  IC50: 117 nM
[6]
  inhibition: 12%
[3]
  inhibition: 67%

## O=C1c2ccccc2C(=O)c2c1c(C(=O)NCCCO)c1ccccn21
[3]
  inhibition: 15%

## CC(C)OC(=O)c1c2c(n3ccccc13)C(=O)c1ccccc1C2=O
[3]
  inhibition: 13%

## O=C1c2ncccc2C(=O)c2c1c(C(=O)Nc1cccc(Cl)c1)c1ccccn21
[3]
  inhibition: 34%

## CN(C)CCNC(=O)c1c2c(n3ccccc13)C(=O)c1cccc(O)c1C2=O
[3]
  inhibition: 29%

## O=C1c2ncccc2C(=O)c2c1c(C(=O)Nc1ccccc1)c1ccccn21
[1]
  IC50: 119 nM
[2]
  IC50: > 100000 nM
[6]
  inhibition: 25%
[3]
  inhibition: 62%

## O=C1c2cccnc2C(=O)c2c1c(C(=O)Nc1ccccc1)c1ccccn21
[1]
  IC50: 361 nM
[2]
  IC50: 7300 nM
[3]
  inhibition: 68%

## Cc1ccn2c3c(c(C(=O)O)c2c1)C(=O)c1ncccc1C3=O
[3]
  inhibition: 54%
